Non-standard residues stand in square brackets, D forms with d. Residues, ends and D or L forms follow the SMILES beside them. 3Thi = N[C@@H](Cc1ccsc1)C(=O)O; Sar = CNCC(=O)O
How the values were obtained:
Type in all cases: functional
Rattus norvegicus [1] = assay: In vivo agonist angiotensin II like activity was measured in rat blood pressure increase by a 1 ug iv injection
How it was run: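 Rat blood pressure in vivo. Residual AII-like activity read as the pressor rise (mmHg) after a 1-μg intravenous bolus of compound. Mean of at least five tests with standard error.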

Oryctolagus cuniculus = organism: Oryctolagus cuniculus; assay: In vitro agonist angiotensin II like activity was measured in the rabbit aorta strip assay
How it was run: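 Isolated rabbit aortic strips in vitro. Agonist (AII-like) activity expressed as percent of the activity of AII.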

Rattus norvegicus [2] = assay: Antagonist activity ID50 was measured in vivo in the rat blood pressure assay
How it was run: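 Rat blood pressure in vivo, 250-g rats, compound given by infusion. AII dose-response curves measured before and during the infusion. ID50 expressed as ng/rat per min. Mean of at least five tests with standard error.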

Rattus norvegicus [3] = assay: In vivo angiotensin II like activity was measured in rat blood pressure assay expressed as percent activity relative to A II

Structure (SMILES)	BP increase (Rattus norvegicus [1]) [mmHg]	Activity (Oryctolagus cuniculus) [%]	ID50 (Rattus norvegicus [2]) [ng min-1 rat-1]	Activity (Rattus norvegicus [3]) [%]
CC[C@H](C)[C@H](NC(=O)[C@@H]1CCCN1C(=O)[C@H](Cc1cncn1C)NC(=O)[C@@H](NC(=O)[C@H](Cc1ccc(O)cc1)NC(=O)[C@@H](NC(=O)[C@H](CCCN=C(N)N)NC(=O)CNC)C(C)C)[C@@H](C)CC)C(=O)O	2.5	0	100	
CC[C@H](C)[C@H](NC(=O)[C@@H]1CCCN1C(=O)[C@H](Cc1c[nH]cn1)NC(=O)[C@@H](NC(=O)[C@H](Cc1ccc(O)cc1)NC(=O)[C@@H](NC(=O)[C@H](N)CCCN=C(N)N)C(C)C)[C@@H](C)CC)C(=O)O	5	0	100	
CC[C@H](C)[C@H](NC(=O)[C@@H]1CCCN1C(=O)[C@H](Cc1c[nH]cn1)NC(=O)[C@@H](NC(=O)[C@H](Cc1ccc(O)cc1)NC(=O)[C@@H](NC(=O)[C@@H](CCCN=C(N)N)NC(=O)CNC)C(C)C)[C@@H](C)CC)C(=O)O	10	0	100	
CC[C@H](C)[C@H](NC(=O)[C@@H]1CCCN1C(=O)[C@H](Cc1c[nH]cn1)NC(=O)[C@@H](NC(=O)[C@H](Cc1ccc(O)cc1)NC(=O)[C@@H](NC(=O)[C@H](CCCCN=C(N)N)NC(=O)CNC)C(C)C)[C@@H](C)CC)C(=O)O	7.5	0	50	
CC[C@H](C)[C@H](NC(=O)[C@@H]1CCCN1C(=O)[C@H](Cc1c[nH]cn1)NC(=O)[C@@H](NC(=O)[C@H](Cc1ccc(O)cc1)NC(=O)[C@@H](NC(=O)[C@@H](CCCCN)NC(=O)CNC)C(C)C)[C@@H](C)CC)C(=O)O	12.5	0	50	
CC[C@H](C)[C@H](NC(=O)[C@H](Cc1ccc(O)cc1)NC(=O)[C@@H](NC(=O)[C@H](C)NC(=O)[C@@H](N)CC(=O)O)C(C)C)C(=O)N[C@@H](Cc1c[nH]cn1)C(=O)N1CCC[C@H]1C(=O)N[C@@H](Cc1ccccc1)C(=O)O (H-DAVYIHPF-OH)				7.7
CC[C@@H](N)C(=O)N[C@H](C(=O)N[C@@H](Cc1ccc(O)cc1)C(=O)N[C@H](C(=O)N[C@@H](Cc1c[nH]cn1)C(=O)N1CCC[C@H]1C(=O)N[C@@H](Cc1ccccc1)C(=O)O)[C@@H](C)CC)C(C)C				22
CC[C@H](C)[C@H](NC(=O)[C@@H]1CCCN1C(=O)[C@H](Cc1ccccc1)NC(=O)[C@@H](NC(=O)[C@H](Cc1ccc(O)cc1)NC(=O)[C@@H](NC(=O)[C@H](CCCN=C(N)N)NC(=O)CNC)C(C)C)[C@@H](C)CC)C(=O)O (H-[Sar]RVYIFPI-OH)	10	0	100	
CC[C@H](C)[C@H](NC(=O)[C@@H]1CCCN1C(=O)[C@H](Cc1ccsc1)NC(=O)[C@@H](NC(=O)[C@H](Cc1ccc(O)cc1)NC(=O)[C@@H](NC(=O)[C@H](CCCN=C(N)N)NC(=O)CNC)C(C)C)[C@@H](C)CC)C(=O)O (H-[Sar]RVYI[3Thi]PI-OH)	12.5	0	100	
CC[C@H](C)[C@H](NC(=O)[C@H](Cc1ccc(O)cc1)NC(=O)[C@@H](NC(=O)[C@@H](N)CCCCN=C(N)N)C(C)C)C(=O)N[C@@H](Cc1c[nH]cn1)C(=O)N1CCC[C@H]1C(=O)N[C@@H](Cc1ccccc1)C(=O)O				2.07
CC[C@H](C)[C@H](NC(=O)[C@@H]1CCCN1C(=O)[C@H](Cc1c[nH]cn1)NC(=O)[C@@H](NC(=O)[C@H](Cc1ccc(O)cc1)NC(=O)[C@@H](NC(=O)[C@@H](N)CCCN=C(N)N)C(C)C)[C@@H](C)CC)C(=O)O	5	0	200	
CC[C@H](C)[C@H](NC(=O)[C@@H]1CCCN1C(=O)[C@H](Cc1c[nH]cn1)NC(=O)[C@@H](NC(=O)[C@H](Cc1ccc(O)cc1)NC(=O)[C@@H](NC(=O)[C@H](CCCN=C(N)N)NC(=O)CNC)C(C)C)[C@@H](C)CC)C(=O)O	10.2	0	10	
CC[C@H](C)[C@H](NC(=O)[C@@H]1CCCN1C(=O)[C@H](Cc1c[nH]c2ccccc12)NC(=O)[C@@H](NC(=O)[C@H](Cc1ccc(O)cc1)NC(=O)[C@@H](NC(=O)[C@H](CCCN=C(N)N)NC(=O)CNC)C(C)C)[C@@H](C)CC)C(=O)O (H-[Sar]RVYIWPI-OH)	7.5	0	100	
